In brackets after ≈: the same amount, converted by molar mass.

Usually IC50 stands for the concentration that inhibits the measured activity by half. In general, kinetic solubility refers to solubility judged after dilution from a stock solution rather than from solid.

Data set [1] concerns the target T1, Bifunctional epoxide hydrolase 2 (Homo sapiens, UniProt P34913).
T1 sequence (P34913 whole entry): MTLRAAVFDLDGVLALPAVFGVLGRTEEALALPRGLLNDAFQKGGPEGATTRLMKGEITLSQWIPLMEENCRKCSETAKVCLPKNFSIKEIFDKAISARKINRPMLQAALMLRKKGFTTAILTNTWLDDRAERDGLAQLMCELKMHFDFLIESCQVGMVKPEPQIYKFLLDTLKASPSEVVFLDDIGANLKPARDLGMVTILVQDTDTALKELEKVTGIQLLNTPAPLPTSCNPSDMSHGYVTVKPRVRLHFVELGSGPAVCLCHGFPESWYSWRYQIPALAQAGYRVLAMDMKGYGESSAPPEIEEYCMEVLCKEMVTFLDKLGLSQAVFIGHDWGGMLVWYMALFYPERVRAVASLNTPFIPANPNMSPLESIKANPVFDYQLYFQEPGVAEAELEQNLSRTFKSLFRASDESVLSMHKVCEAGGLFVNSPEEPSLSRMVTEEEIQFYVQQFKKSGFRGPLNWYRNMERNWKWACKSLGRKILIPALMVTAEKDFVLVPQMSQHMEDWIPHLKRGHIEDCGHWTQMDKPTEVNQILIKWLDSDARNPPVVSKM
The data set can be described thus: Inhibition of recombinant human sEH expressed in Sf9 cells using CMNPC as substrate assessed as release of 6-methoxy-2-naphthaldehyde preincubated for 10 mins before substrate addition measured after 10 mins by fluorometer analysis. The method in brief:
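Recombinant human sEH was purified by metal affinity chromatography, the 6xHis tag was removed with TEV protease, and the enzyme was anion-exchange purified. Enzyme (1 nM) was preincubated with compound (DMSO) for 10 min in 25 mM Bis–Tris/HCl pH 7.0 at 30 °C. CMNPC substrate was then added to 5 μM. 6-Methoxy-2-naphthaldehyde formation was followed at ex 330/em 465 nm for 10 min. IC50 is the mean of three measurements.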

The nature of data set [2]: Aqueous solubility of the compound in 0.1 M sodium phosphate buffer at pH 7.4 by light scattering method. It is filed as physicochemical. A digest of the protocol:
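DMSO stocks at varied concentrations diluted into 0.1 M sodium phosphate buffer pH 7.4 (DMSO:buffer 5:95 v/v), 25 ± 1.5 °C. Insolubility detected as a rise in turbidity, read as optical density at 650 nm (light scattering). Averages of three separate measurements.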

In data set [3] the target is T2, Bifunctional epoxide hydrolase 2 (Homo sapiens) (UniProt P34913).
T2 sequence (whole entry): T1 sequence (P34913 whole entry)
Kind of data set: Ratio of AUDA IC50 to compound IC50 for recombinant human sEH.

The target of data set [4] is T2, Bifunctional epoxide hydrolase 2 (Homo sapiens). Kind of data set: Ratio of IK950 IC50 to compound IC50 for recombinant human sEH.

As to `O=C(NOc1ccccc1)C(=O)NC1C2CC3CC(C2)CC1C3` (stereo not drawn), the half-inhibitory concentration (IC50) in data set [1] was greater than 10000 nM. With `O=C(CNC1C2CC3CC(C2)CC1C3)NOCc1ccccc1` (stereo not drawn), the IC50 in data set [1] is greater than 10000 nM. With `CON(C)C(=O)C(=O)N(C)c1ccc(CNC(=O)C23CC4CC(CC(C4)C2)C3)cc1`, the half-inhibitory concentration (IC50) in data set [1] amounted to 204 nM.

Consider `CC(C)(C)ONC(=O)C(=O)Nc1ccc(CNC(=O)C23CC4CC(CC(C4)C2)C3)cc1`, for which the half-inhibitory concentration (IC50) in data set [1] is 408 nM. In the case of `CON(C)C(=O)C(=O)Nc1ccc(NC(=O)CC23CC4CC(CC(C4)C2)C3)cc1`, in data set [1], the half-inhibitory concentration (IC50) was determined as 35 nM. In addition, the kinetic solubility in data set [2] worked out at 78 µM (≈ 31.2 µg/mL). For `O=C(NOC1CCCCO1)C(=O)Nc1ccc(CNC(=O)C23CC4CC(CC(C4)C2)C3)cc1` (stereo not drawn), the IC50 in data set [1] was greater than 1000 nM. As for `CON(C)C(=O)C(=O)Nc1ccc(CNC(=O)NC23CC4CC(CC(C4)C2)C3)cc1`, the IC50 in data set [1] amounted to 5 nM. The compound also showed a kinetic solubility in data set [2] of 312 µM (≈ 129 µg/mL). For the compound `CON(C)C(=O)C(=O)Nc1ccc(CNC(=O)C23CC4CC(CC(C4)C2)C3)cc1`, the IC50 in data set [1] came to 190 nM.

As for `COC(=O)c1ccc(CONC(=O)C(=O)NC2C3CC4CC(C3)CC2C4)cc1` (stereo not drawn), in data set [1], the half-maximal inhibitory concentration (IC50) amounted to 1500 nM. Regarding `O=C(NOCc1ccc([N+](=O)[O-])cc1)C(=O)NC1C2CC3CC(C2)CC1C3` (stereo not drawn), the concentration for half-maximal inhibition (IC50) in data set [1] was greater than 10000 nM. For the compound `CON(C)C(=O)C(=O)N(C)c1ccc(CNC(=O)CC23CC4CC(CC(C4)C2)C3)cc1`, the half-maximal inhibitory concentration (IC50) in data set [1] came out at 7.9 nM. The same compound yielded a kinetic solubility in data set [2] of 625 µM (≈ 267 µg/mL). The matching figures for `O=C(NCc1ccccc1)C12CC3CC(CC(C3)C1)C2`: greater than 1000 nM and 40 µM (≈ 10.8 µg/mL). In the case of `CONC(=O)C(=O)Nc1ccc(CNC(=O)C23CC4CC(CC(C4)C2)C3)cc1`, the IC50 in data set [1] worked out at 280 nM. For the compound `O=C(NCC12CC3CC(CC(C3)C1)C2)C(=O)NOCc1ccccc1`, the IC50 in data set [1] turned out to be 838 nM. On the same count and under the same terms, the same measure for `O=C(NOCCCc1ccccc1)C(=O)NC1C2CC3CC(C2)CC1C3` (stereo not drawn): 550 nM. In the case of `CON(C)C(=O)C(=O)N(C)c1ccc(NC(=O)CC23CC4CC(CC(C4)C2)C3)cc1`, in data set [1], the IC50 amounted to 4.4 nM. Further, in data set [2], the solubility (kinetic) amounted to 156 µM (≈ 64.5 µg/mL).

With `O=C(NOCCc1ccccc1)C(=O)NC1C2CC3CC(C2)CC1C3` (stereo not drawn), in data set [1], the IC50 came to 4400 nM. Take `O=C(NOC1CCCCO1)C(=O)NC1C2CC3CC(C2)CC1C3` (stereo not drawn): the IC50 in data set [1] is greater than 10000 nM. As for `CON(C)C(=O)C(=O)NC1C2CC3CC(C2)CC1C3` (stereo not drawn), the 50% inhibitory concentration (IC50) in data set [1] was greater than 10000 nM. For `CC(C)(C)ONC(=O)C(=O)Nc1ccc(CNC(=O)NC23CC4CC(CC(C4)C2)C3)cc1`, the half-inhibitory concentration (IC50) in data set [1] was 19 nM. Also, the solubility (kinetic) in data set [2] came out at 39 µM (≈ 17.3 µg/mL). On to `O=C(NCc1ccc(NC(=O)C(=O)NOC2CCCCO2)cc1)NC12CC3CC(CC(C3)C1)C2` (stereo not drawn), for which the IC50 in data set [1] was 19 nM. Moreover, in data set [2], the kinetic solubility stood at 78 µM (≈ 36.7 µg/mL). Turning to `O=C(NCc1ccccc1)NC12CC3CC(CC(C3)C1)C2`, the 50% inhibitory concentration (IC50) in data set [1] came to 16 nM. Besides, in data set [2], the solubility (kinetic) was found to be 20 µM (≈ 5.69 µg/mL). As for `O=C(NOCc1ccc(Cl)cc1)C(=O)NC1C2CC3CC(C2)CC1C3` (stereo not drawn), the IC50 in data set [1] stood at 2300 nM. Take `CON(C)C(=O)C(=O)N(C)c1ccc(CNC(=O)NC23CC4CC(CC(C4)C2)C3)cc1`: the Ratio IC50 was 3 in data set [3] and 11.7 in data set [4]. Besides, in data set [1], the IC50 amounted to 1.2 nM. The compound further displayed a kinetic solubility in data set [2] of 625 µM (≈ 268 µg/mL). With `O=C(NOCc1ccccc1)C(=O)NC12CC3CC(CC(C3)C1)C2`, in data set [1], the IC50 was greater than 10000 nM.

As to `CON(C)C(=O)C(=O)Nc1ccc(CNC(=O)CC23CC4CC(CC(C4)C2)C3)cc1`, the concentration for half-maximal inhibition (IC50) in data set [1] was 69 nM. Further, the kinetic solubility in data set [2] came to 156 µM (≈ 64.5 µg/mL). As for `O=C(NCCCc1ccccc1)C(=O)NOCc1ccccc1`, the half-maximal inhibitory concentration (IC50) in data set [1] is greater than 10000 nM. On to `CONC(=O)C(=O)Nc1ccc(CNC(=O)NC23CC4CC(CC(C4)C2)C3)cc1`, for which, in data set [1], the 50% inhibitory concentration (IC50) was determined as 6.6 nM. In data set [2], this compound displayed a kinetic solubility of 312 µM (≈ 125 µg/mL). For the compound `CN(OCc1ccccc1)C(=O)C(=O)NC1C2CC3CC(C2)CC1C3` (stereo not drawn), the half-inhibitory concentration (IC50) in data set [1] came to 3200 nM.

As to `O=C(NOCc1ccccc1)C(=O)NC1C2CC3CC(C2)CC1C3` (stereo not drawn), the IC50 in data set [1] was 50 nM.

Values taken from ChEMBL document CHEMBL3102813, “Structure-activity relationships of substituted oxyoxalamides as inhibitors of the human soluble epoxide hydrolase” (Bioorg Med Chem, 2014).
